Experimental data taken from ChEMBL document CHEMBL4513216, “Probing the Open Global Health Chemical Diversity Library for Multistage-Active Starting Points for Next-Generation Antimalarials” (ACS Infect Dis, 2020).

Assay: Toxicity liver stage against HepG2, at 10uM
Assay type: cell-based
Design: test concentration 10 uM, cell line HepG2-A16-CD81EGFP
Settings: human, HepG2-A16-CD81EGFP cells; read-out: INHIBITION
Summary of the method: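 Uninfected HepG2-A16-CD81EGFP cells, 3 × 10^3 per well, 1536-well, plated on prespotted compound at 10 μM final, parasite-free screening media added to match infected plates; puromycin 10 μM positive, DMSO 0.5% negative; run in parallel with 48 h PbLuc assay at 37 °C, 5% CO2; viability by CellTiter-Glo luminescence, normalized to controls.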

Row | SMILES | cytotoxicity at 10 µM [%]
1 | Cc1ccc(C(=O)NCCNC(=O)N(C)C(C)c2ccccn2)cc1 (configuration not stated) | 7.97
2 | COCC1CN(Cc2ccccn2)Cc2cn(C)nc21 (configuration not stated) | -78.6
3 | Cc1ccn(CCC(=O)NCc2ccco2)n1 | 5.94
4 | CN(Cc1ccncc1)C(=O)c1ccc2c(c1O)OC(C)(C)C2 | 1.95
5 | Cn1ccnc1CN1CCC2(CC(=O)N(c3cccc(F)c3)C2)C1 (configuration not stated) | 6.97
6 | CC(CCSc1ccccc1)N1CCN(C(=O)c2cccs2)CC1 (configuration not stated) | 25.5
7 | O=C1CCCN1Cc1ncn2c1CN(C(=O)NC1CCCC1)CCC2 | -147
8 | Cn1ncc2c1CCCC2NCc1cccc(C(F)(F)F)c1 (configuration not stated) | -8.25
9 | NC(=O)c1cccc(CNC(=O)NCCOc2ccc(F)c(F)c2)c1 | 9.77
10 | Cc1nc2n(n1)CC(NCc1nc3ccccc3o1)CC2 (configuration not stated) | -0.608
11 | O=C1COc2c(cccc2C(=O)N2CCCCC2Cn2cccn2)N1 (configuration not stated) | 4.07
12 | Cc1cc(F)c(S(=O)(=O)NCc2ccnc(N(C)C)n2)cc1F | -156
13 | CC[C@@H]1N(Cc2ccsc2)CCC[C@]12CCC(=O)N2C | 10
14 | Cc1ncsc1CN1C[C@H](C(=O)NC2CCCC2)[C@@H]2CCO[C@@H]2C1 | 8.04
15 | Cc1cn2nc(N3CCCN(Cc4noc(C)n4)CC3)sc2n1 | 0.529
16 | Cc1cc(C)n(CCN(C)c2ccc(-c3nc(C4CC4)no3)cn2)n1 | 6.08
17 | COc1ccc(C(C(=O)O)N2CCC(O)(c3cccnc3)CC2)cc1F (configuration not stated) | 50.8
18 | COc1ncccc1CN1C[C@@H]2COC[C@]2(COc2ccccn2)C1 | -3.87
19 | CN(C)CCN1CCO[C@H]2CN(C(=O)c3ccsc3)C[C@H]21 | 3
20 | CN(C)CCN1CCO[C@H]2CN(Cc3ccccn3)C[C@H]21 | -1.91
21 | O=C(CCc1cc2n(n1)CCN(Cc1ccncc1)C2)N1CCCC1 | -7.97

Row | SMILES | cytotoxicity at 10 µM [%]
22 | COc1ccc(C)c2c1N(C(=O)c1cnc(C)s1)CCC2 | -1.46
23 | CCOCCNC(=O)c1cc(Br)c2c(c1)OCCO2 | 1.41
24 | Cn1nc(CN2CCCC2)c2c1CN(C(=O)Nc1cccc(F)c1)CC2 | 5.98
25 | Cc1c(-c2ccncc2)n[nH]c1NC(=O)CCOC(C)C | 6.58
26 | CC(C)Cc1nc(CNCc2cccc(N3CCCC3=O)c2)no1 | 0.753
27 | CCC(Nc1ccc(Oc2ccccc2OC)cc1)C(N)=O (configuration not stated) | 1.77
28 | c1ccc(CN2CC[C@@H]3[C@@H](CO[C@@H]3CNc3ncccn3)C2)nc1 | -4.09
29 | Cc1cc(C)c(Cn2cncn2)cc1CN1CCC(CN)C1 (configuration not stated) | -11.3
30 | O=S(=O)(CCN1CCCC1Cn1cncn1)c1ccccc1 (configuration not stated) | -21
31 | COCc1noc(C2(c3ccc(Br)cc3)CCOCC2)n1 | -9.61
32 | CN(Cc1ncnn1C)C(=O)CCCn1ccc2cc(Cl)ccc21 | 14.7
33 | CCCSCC(=O)NS(=O)(=O)c1ccc2c(c1)OCCO2 | -9.78
34 | CC(C)NC(=O)NC[C@H]1OC[C@@H](NCc2ccc(F)cc2)[C@@H]1O | 2.07
35 | CC(C)c1nc(CN(C)C2CCN(CCNS(C)(=O)=O)C2)no1 (configuration not stated) | -8.48
36 | O=C(C1CC(F)(F)C1)N1C[C@@H]2CN(Cc3ccoc3)CCO[C@@H]2C1 | 7.81
37 | C[C@@]1(O)CCN(Cc2cc[nH]n2)C[C@H]1Oc1cccc(F)c1 | -6.86
38 | COCC1CC2(CCN(Cc3ccc(OC)cc3)CC2)CN1C(C)C (configuration not stated) | -3.68
39 | CO[C@@H]1CO[C@@]2(CCN(C(=O)COc3ccccc3C)C2)C1 | 9.95
40 | CCOCc1cnc2n1CCN(C(=O)Cc1ccco1)C2C (configuration not stated) | 3.53
41 | Cc1cnc(N2CCN(C(C)C(N)=O)CC2)nc1 (configuration not stated) | 0.399
42 | Cc1nc2ccccc2c(=O)n1CCC(=O)N1CCCC1 | -10

Row | SMILES | cytotoxicity at 10 µM [%]
43 | Cc1ccc(CN2CCC3(CCCN(C(=O)N(C)C)C3)C2)cc1 (configuration not stated) | 6.28
44 | CCCNC(=O)c1cc2c(nc1O)CCC(C)C2 (configuration not stated) | 0.717
45 | COC(=O)C(C)(C)C(C)(C)NC(=O)Nc1nnc(-c2ccccn2)s1 | 9.15
46 | Cc1nccn1Cc1nnc(C2CCCN(c3ncccc3F)C2)n1C (configuration not stated) | -4.93
47 | Cc1noc(C)c1CN1CCCC(CN(C(=O)OC(C)(C)C)C(C)C)C1 (configuration not stated) | 2.42
48 | COc1ccc(CN2CCc3nc(C4CCCCN4C)ncc3C2)cc1 (configuration not stated) | -1.08
49 | CCCOCCOC(=O)c1ccc2c(c1)[nH]c(=O)n2C | -16.4
50 | CC(NCCn1c(=O)oc2ccccc21)c1ccccn1 (configuration not stated) | -7.1
51 | CO[C@@H]1CC[C@H]2[C@H]1OCCN2Cc1ccc(F)cc1 | 1.82
52 | CCNc1cc2c(nn1)CCN(C(=O)c1cc3ccccc3[nH]c1=O)C2 | -1.41
53 | CCN(CC)C1COc2c(cc(Br)c(C)c2Br)C1=O (configuration not stated) | 5.77
54 | CC(C(=O)N1CCCN(c2ncccc2C#N)CC1)n1cncn1 (configuration not stated) | -6.54
55 | OC1(CN2CCCC2)COCCN(c2nccs2)C1 (configuration not stated) | -7.64
56 | O=c1[nH]c(NCc2cccc(-c3ccccc3)c2)nc2c1CCNC2 | 3.3
57 | NC1CCN(C(=O)c2c(F)cccc2Br)CC1 | 11.4
58 | Cc1cc(CN2CCN(C(=O)NCc3ccco3)CC2)no1 | -14.8
59 | Cc1nc(CNC2CCCN(c3cccnn3)C2)no1 (configuration not stated) | -5.55
60 | Cc1ccccc1CN(C)C(=O)CCc1nc(-c2nnc[nH]2)no1 | -42.1
61 | Cn1nnnc1SCCNC(=O)C1CCN(C(=O)C2CCCC2)CC1 | -11.8
62 | CS(=O)(=O)CCN1CCCC1c1noc(C2CC2)n1 (configuration not stated) | -6.82
63 | Cc1nc2c(c(NC3CCN(Cc4ccccc4)CC3)n1)CCNCC2 | -6.74

Row | SMILES | cytotoxicity at 10 µM [%]
64 | CC(O)(CN1CCC2(CC1)OCCO2)c1cccc(C(F)(F)F)c1 (configuration not stated) | -9.21
65 | Cc1cc(C)n(CC2CCCN2C(=O)c2cccc3c2OCO3)n1 (configuration not stated) | -15.7
66 | CCN1CC2(CC1=O)CN(Cc1cccs1)CCN(C(=O)C(C)C)C2 (configuration not stated) | -13.9
67 | COCC(=O)Nc1ccc(Sc2nncn2C)c(Cl)c1 | -5.48
68 | COCC(=O)N1CCC2(C1)c1ccccc1S(=O)(=O)N2C (configuration not stated) | 3.57
69 | CS(=O)(=O)N1CCOCC2(CN(Cc3ccsc3)CCO2)C1 (configuration not stated) | -11.7
70 | CCOc1ccc(C(F)(F)F)cc1NCc1cc(C)on1 | -49.3
71 | CCOCc1ccc(NC(=O)N2CCCC2c2nncn2C)cc1 (configuration not stated) | 6.53
72 | CC(C)C(C)NC(=O)Nc1ccc(CC(N)=O)cc1 (configuration not stated) | -3.36
73 | Cc1cc2nccc(C3CCN(C(=O)c4ccccc4F)CC3)n2n1 | 1.16
74 | Cc1noc(CNc2ccc(C(=O)N3CCCC(C)C3)cc2C)n1 (configuration not stated) | -4.07
75 | Cc1ccc(NCCCNC(=O)NCc2c(C)cc(C)[nH]c2=O)nc1 | -45.2
76 | CCOC(C)C(=O)NCc1ccc(N(C)C)cc1 (configuration not stated) | -13.3
77 | CC(C)c1nnc2n1CCN(CCS(=O)(=O)c1ccccc1)C2 | -8.22
78 | Cc1ccccc1S(=O)(=O)N1CCCCC1c1ccn[nH]1 (configuration not stated) | 12.1
79 | CCOc1ccc(NC(=O)c2ccc(C#N)cc2C)cc1CO | -4.12
80 | CCC1=N[C@@]2(CC[C@@H]3CN(C(=O)NCC(C)C)C[C@@H]32)C(=O)N1CC1CC1 | 9.61
81 | Cn1ccc2c(C(=O)NCCCN3CCCC3)cccc21 | -18.3
82 | COc1cccc(CN2C[C@@H]3COC[C@]3(COCc3ccccn3)C2)c1 | -88.8
